# Laboratory results from article PMC8965017 (International Journal of Nanomedicine, 2022).
# Legend:
# [1] = tested on: MDA-MB-231 cells; assay: Cell uptake of C6-labelled micelles; assay type: cell-based, human; details: MDA-MB-231, 1 h and 4 h
# Outline: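 Coumarin 6 was loaded into the polymer micelles by film dispersion. MDA-MB-231 cells were seeded overnight at 1×10^4 cells/well and given free C6 or C6-micelles; one group was pretreated with HA (10 mg/mL) for 0.5 h to block the receptor. After 1 h or 4 h at 37°C, cells were PBS-washed three times, paraformaldehyde-fixed for 10 min, DAPI-stained for 10 min at room temperature and viewed by fluorescence microscopy.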
# [2] = tested on: MDA-MB-231 tumor-bearing mice; assay: In vivo antitumor efficacy; design: species or system BALB/c nude mice; details: 5 mg/kg once every 3 days, 6 times, day 18
# Outline: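 Female BALB/c nude mice aged 4–5 weeks carried subcutaneous MDA-MB-231 tumours. At about 100 mm3 they were randomised into 5 groups (n = 6): PBS, single drugs, combination or nanoparticles. From day 0, intravenous doses of 5 mg/kg were given every 3 days, 6 times in total. Tumour length and width were measured by caliper before each dose to calculate volume, and tumours were excised after the last dose.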
# [3] = tested on: MDA-MB-231 cells; assay: In vitro cytotoxicity, MTT assay; assay type: cell-based, human; details: 5-100 μM, 24 and 48 h
# Outline: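 MDA-MB-231 cells were seeded at 1×10^4 cells/well for 24 h. Medium was then replaced with single drugs, their combination or the nanoparticle formulation at 5, 10, 20, 50, 75 and 100 μM. After 24 or 48 h, MTT was added for 4 h and absorbance was read at 490 nm. Survival was calculated from blank, treated and control OD; mean ± SD, n = 3.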
# [4] = tested on: MDA-MB-231 cells; assay: Calcein-AM/PI staining; assay type: cell-based, human; details: DAS concentration 10 µM, 24 h
# Outline: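 MDA-MB-231 cells (RPMI-1640, 10% FBS, 1% penicillin-streptomycin; 37°C, 5% CO2) were seeded at 1×10^4 cells/well and grown overnight. They were then exposed for 24 h to free drugs, their combination or the nanoparticle formulation at a DAS concentration of 10 µM. Cells were stained with calcein-AM/PI at 37°C for 30 min and imaged by fluorescence microscopy.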
# [5] = In vivo safety; design: species or system BALB/c nude mice; details: after treatment
# Outline: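 At the end of treatment, blood from the MDA-MB-231 xenograft-bearing nude mice was assayed for serum AST, ALT, AKP, BUN and creatinine. Major organs (heart, liver, spleen, lung, kidney) were taken for HE staining. Mean ± SD, n = 3.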
smiles,measurement,setting,value
"CCN(CC)c1ccc2cc(-c3nc4ccccc4s3)c(=O)oc2c1 [C6, coumarin 6]",cellular uptake (green fluorescence of C6),[1],weak green fluorescence
"Cc1nc(Nc2ncc(C(=O)Nc3c(C)cccc3Cl)s2)cc(N2CCN(CCO)CC2)n1 [DAS, Dasatinib]",tumor growth inhibition rate (TGI),[2],49.83%
"O=C(c1cc(Cc2n[nH]c(=O)c3ccccc23)ccc1F)N1CCN(C(=O)C2CC2)CC1 [OLA, Olaparib]",toxicity to MDA-MB-231 cells (MTT),[3],low toxicity
same,"live/dead fluorescence (green living, red dead)",[4],no obvious red appearance
same,"serum indicators of liver and renal function (AST, ALT, BUN, CRE) vs normal mice",[5],significantly increased
